Experimental data: ChEMBL document CHEMBL3272327, “Hypocholesterolemic activity of 1,3-bis(substituted phenoxy)-2-propanones” (J Med Chem, 1976)

Assays:
[1] = system: Rattus norvegicus; assay: Hypocholesterolemic activity in Sprague-Dawley rat assessed as serum cholesterol level at 50 mg/kg/day, po administered via intubation measured on day 10 by Liebermann-Burchard reaction (reference value: 100 +/- 7%); assay type: functional
[2] = system: Rattus norvegicus; assay: Effect on kidney weight in rat at 5 mg/kg/day administered for 16 days measured 24 hrs after last drug dosage relative to total body weight (reference value: 0.92 +/- 0.04%); assay type: ADME, organism-based; details: in vivo
[3] = system: Rattus norvegicus; assay: Effect on heart weight in rat at 10 mg/kg/day administered for 16 days measured 24 hrs after last drug dosage relative to total body weight (reference value: 0.37 to 0.43%); assay type: ADME, organism-based; details: in vivo
[4] = system: Rattus norvegicus; assay: Effect on food intake in rat at 50 mg/kg/day measured during first week (reference value: 19.1 +/- 1.7 gms); assay type: ADME, organism-based; details: in vivo
In short: (§1)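 Male rats dosed orally at 1, 5, 10 or 50 mg/kg/day in 1% CMC. Average food intake in grams per rat per week measured over a 2-week period, first and second weeks reported separately. N = 8, Student's t test against the 1% CMC control.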

[5] = system: Rattus norvegicus; assay: Hypocholesterolemic activity in rat assessed as [14C]palmitic acid level in spleen at 10 mg/kg/day administered for 1 week measured after 22 hrs on day 7 by scintillation counting analysis (reference value: 0.46 +/- 0.24%); assay type: functional
In short: (§2)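 Male Sprague-Dawley rats on lab chow dosed orally once daily for 1 week at 10 mg/kg/day, suspended in 1% CMC, or given vehicle alone. On day 7, 5 μCi [1-14C]palmitic acid given orally. Killed after 22 hr; organs made into 10% water homogenates. Aliquots of 0.1 cc of homogenate, urine, blood or feces were digested and scintillation counted. Output is % of dose per tissue, N = 6.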

[6] = system: Rattus norvegicus; assay: Hypocholesterolemic activity in [14C]palmitic acid-treated rat assessed as increase in free fatty acid accumulation in liver at 10 mg/kg/day administered for 1 week by scintillation counting analysis; assay type: functional
[7] = system: Rattus norvegicus; assay: Effect on food intake in rat at 1 mg/kg/day measured during first week (reference value: 19.1 +/- 1.7 gms); assay type: ADME, organism-based; details: in vivo; in short: as §1
[8] = system: Rattus norvegicus; assay: Effect on vas deferens and epididymis weight in rat at 5 mg/kg/day administered for 16 days measured 24 hrs after last drug dosage relative to total body weight (reference value: 0.22 +/- 0.04%); assay type: ADME, organism-based; details: in vivo
[9] = system: Rattus norvegicus; assay: Increase in lipase level in rat serum at 10 mg/kg/day administered for 16 days (reference value: 100 +/- 39%); assay type: functional
In short: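 Male Sprague-Dawley rats dosed orally at 10 mg/kg/day in 1% CMC for 16 days. Serum lipase was measured with a commercial serum lipase kit. Expressed as percent of vehicle control, N = 8.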

[10] = system: Rattus norvegicus; assay: Hypocholesterolemic activity in rat assessed as [14C]palmitic acid level in chyme at 10 mg/kg/day administered for 1 week measured after 22 hrs on day 7 by scintillation counting analysis (reference value: 0.41+/- 0.17%); assay type: functional; in short: as §2
[11] = system: Rattus norvegicus; assay: Effect on spleen weight in rat at 5 mg/kg/day administered for 16 days measured 24 hrs after last drug dosage relative to total body weight (reference value: 0.55 +/- 0.12%); assay type: ADME, organism-based; details: in vivo
[12] = system: Rattus norvegicus; assay: Effect on brain weight in rat at 50 mg/kg/day administered for 16 days measured 24 hrs after last drug dosage relative to total body weight (reference value: 0.67 +/- 0.05%); assay type: ADME, organism-based; details: in vivo
[13] = system: Rattus norvegicus; assay: Hypocholesterolemic activity in rat assessed as [14C]cholesterol level in vas deferens at 10 mg/kg/day administered for 1 week measured after 22 hrs on day 7 by scintillation counting analysis (reference value: 0.03 +/- 0.02%); assay type: functional
In short: (§3)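 Male rats were dosed orally for 1 week (10 mg/kg/day) or with 1% CMC. On day 7 they received 5 μCi [4-14C]cholesterol orally and were killed after 22 hr. Organs were homogenized (10% in water); 0.1-cc aliquots of homogenate, urine, blood or feces were digested with Protosol. Samples were counted in toluene/Triton X-100 (2:1) scintillant with 0.4% PPO and 0.01% POPOP. Results are % of dose per tissue, N = 6.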

[14] = system: Rattus norvegicus; assay: Effect on kidney weight in rat at 50 mg/kg/day administered for 16 days measured 24 hrs after last drug dosage relative to total body weight (reference value: 0.92 +/- 0.04%); assay type: ADME, organism-based; details: in vivo
[15] = system: Rattus norvegicus; assay: Effect on body weight in rat at 1 mg/kg/day administered for 16 days measured on day 7 (reference value: 173 +/- 12 gms); assay type: ADME, organism-based; details: in vivo, 384 h
In short: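 Male Sprague-Dawley rats with chow and water ad libitum. Compound suspended in 1% CMC-water and given orally by intubation needle at 11:00 a.m., 1, 5, 10 or 50 mg/kg/day, for 16 days. Body weight (g) recorded on days 0, 7 and 16. N = 8.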

[16] = system: Rattus norvegicus; assay: Effect on brain weight in rat at 5 mg/kg/day administered for 16 days measured 24 hrs after last drug dosage relative to total body weight (reference value: 0.67 +/- 0.05%); assay type: ADME, organism-based; details: in vivo
[17] = system: Rattus norvegicus; assay: Effect on food intake in rat at 10 mg/kg/day measured during second week (reference value: 23.4 +/- 1.8 gms); assay type: ADME, organism-based; details: in vivo; in short: as §1
[18] = system: Rattus norvegicus; assay: Hypocholesterolemic activity in rat assessed as [14C]palmitic acid level in blood at 10 mg/kg/day administered for 1 week measured after 22 hrs on day 7 by scintillation counting analysis (reference value: 0.11 +/- 0.06%); assay type: functional
[19] = system: Rattus norvegicus; assay: Effect on liver weight in rat at 5 mg/kg/day administered for 16 days measured 24 hrs after last drug dosage relative to total body weight (reference value: 4.22 +/- 0.29%); assay type: ADME, organism-based; details: in vivo
[20] = system: Rattus norvegicus; assay: Effect on heart weight in rat at 50 mg/kg/day administered for 16 days measured 24 hrs after last drug dosage relative to total body weight (reference value: 0.37 +/- 0.04%); assay type: ADME, organism-based; details: in vivo
[21] = system: Rattus norvegicus; assay: Effect on vas deferens and epididymis weight in rat at 1 mg/kg/day administered for 16 days measured 24 hrs after last drug dosage relative to total body weight (reference value: 0.22 +/- 0.04%); assay type: ADME, organism-based; details: in vivo
[22] = system: Rattus norvegicus; assay: Hypocholesterolemic activity in Sprague-Dawley rat assessed as serum cholesterol level at 10 mg/kg/day, po administered via intubation measured on day 4 by Liebermann-Burchard reaction (reference value: 100%); assay type: functional
[23] = Toxicity in ip dosed CF1 mouse assessed as animal death; assay type: organism-based; details: in vivo
In short: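 Male CF1 mice given active propanones ip over 10 mg to 6 g/kg where solubility allowed; deaths recorded to estimate LD50.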

[24] = system: Rattus norvegicus; assay: Effect on food intake in rat at 5 mg/kg/day measured during second week (reference value: 23.4 +/- 1.8 gms); assay type: ADME, organism-based; details: in vivo; in short: as §1
[25] = system: Rattus norvegicus; assay: Hypocholesterolemic activity in rat assessed as [14C]palmitic acid level in vas deferens at 10 mg/kg/day administered for 1 week measured after 22 hrs on day 7 by scintillation counting analysis (reference value: 0.23 +/- 0.05%); assay type: functional; in short: as §2
[26] = system: Rattus norvegicus; assay: Hypocholesterolemic activity in rat assessed as serum glycerol level at 10 mg/kg/day administered for 14 days (reference value: 100 +/- 39%); assay type: functional
[27] = system: Rattus norvegicus; assay: Hypocholesterolemic activity in rat assessed as [14C]cholesterol level in brain at 10 mg/kg/day administered for 1 week measured after 22 hrs on day 7 by scintillation counting analysis (reference value: 0.12 +/- 0.04%); assay type: functional; in short: as §3
[28] = system: Rattus norvegicus; assay: Effect on kidney weight in rat at 1 mg/kg/day administered for 16 days measured 24 hrs after last drug dosage relative to total body weight (reference value: 0.92 +/- 0.04%); assay type: ADME, organism-based; details: in vivo

Molecule Cc1ccc(OCC(=O)COc2ccc(C)cc2)cc1 has an Activity [1] of 46%, an Activity [2] of 0.88% and an Activity [3] of 0.38%. The Activity [4] was 18.9 g, the Activity [5] was 0.37% and the Activity [6] was 10%. It also gave an Activity [7] of 19.2 g, an Activity [8] of 0.21% and an Activity [9] of 222%. For the same molecule, the Activity [10] was 2%, the Activity [11] was 0.44% and the Activity [12] was 0.83%. For the same molecule, the Activity [13] was 0.07%, the Activity [14] was 0.88% and the Activity [15] was 166 g. The Activity [16] was 0.73%, the Activity [17] was 28.6 g and the Activity [18] was 0.03%. It also gave an Activity [19] of 4.31%, an Activity [20] of 0.4% and an Activity [21] of 0.23%. It also gave an Activity [22] of 77%, an LD50 [23] of 1500 mg/kg and an Activity [24] of 28.8 g. It also gave an Activity [25] of 0.5%, an Activity [26] of 24% and an Activity [27] of 0.16%. For the same molecule, the Activity [28] was 0.79%.
